Legend:
Daoy = experiment: Cytotoxicity against human DaOY cells after 72 hrs by MTS assay; format: functional, cell-based
In short: (§1)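 Cells (1 × 10^4/well) seeded the evening before. Compounds were taken from 10 mM DMSO stock into growth medium and tested at 2, 10, 25, 50 and 75 µM, four wells each, with DMSO-matched controls. Exposure was 72 h, then MTS reagent for 1.5-4 h at 37 °C, and formazan A490 was read against DMSO-treated cells. IC50 is the mean of four wells from one experiment, or of three experiments where stated.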

OVCAR-3 = experiment: Cytotoxicity against human OVCAR-3 cells after 120 hrs by MTS assay; settings: OVCAR-3, 120 h
SK-MEL-2 = experiment: Cytotoxicity against human SK-MEL-2 cells after 72 hrs by MTS assay; format: functional, cell-based; settings: SK-MEL-2, 72 h; in short: as §1
A-375 = experiment: Cytotoxicity against human A375 cells after 72 hrs by MTS assay; format: functional, cell-based; settings: A-375, 72 h; in short: as §1
[1] = Cytotoxicity against human LN229 cells after 72 hrs by MTS assay; format: functional, cell-based; settings: LN-229, 72 h; in short: as §1
MCF7 = experiment: Cytotoxicity against human MCF7 cells after 72 hrs by MTS assay; format: functional, cell-based; settings: MCF7, 72 h; in short: as §1
HT-29 = experiment: Cytotoxicity against human HT-29 cells after 72 hrs by MTS assay; format: functional, cell-based; settings: HT-29, 72 h; in short: as §1

Structure (SMILES) | IC50 (Daoy) [µM] | IC50 (OVCAR-3) [µM] | IC50 (SK-MEL-2) [µM] | IC50 (A-375) [µM] | IC50 [1] [µM] | IC50 (MCF7) [µM] | IC50 (HT-29) [µM]
C=C(C)[C@@H]1CC[C@]2(C(=O)O)CC[C@]3(C)[C@H](CC[C@@H]4[C@@]5(C)CCC(N)C(C)(C)[C@@H]5CC[C@]43C)[C@@H]12 (stereo not given in full) | 7 | 14 | 8 |  |  |  | 
C=C(C)[C@@H]1CC[C@]2(CO)CC[C@]3(C)[C@H](CC[C@@H]4[C@@]5(C)CCC(NCCc6ccc(O)cc6)C(C)(C)[C@@H]5CC[C@]43C)[C@@H]12 (stereo not given in full) | < 2 | 5 | 2 | 4 | 8 | 5 | 2
C=C(C)[C@@H]1CC[C@]2(CO)CC[C@]3(C)[C@H](CC[C@@H]4[C@@]5(C)CCC(NCCc6ccc(O)c(O)c6)C(C)(C)[C@@H]5CC[C@]43C)[C@@H]12 (stereo not given in full) | 10 | 4 | 17 | 6 | 9 | 17 | 6
C=C(C)[C@@H]1CC[C@]2(CO)CC[C@]3(C)[C@H](CC[C@@H]4[C@@]5(C)CCC(NCCOC)C(C)(C)[C@@H]5CC[C@]43C)[C@@H]12 (stereo not given in full) | 8 | 22 | 7 | 7 |  | 8 | 19
C=C(CO)[C@@H]1CC[C@]2(CO)CC[C@]3(C)[C@H](CC[C@@H]4[C@@]5(C)CC[C@H](N)C(C)(C)[C@@H]5CC[C@]43C)[C@@H]12 | 31 | 14 | 34 | 6 | 17 | 15 | 17
C=C(CO)[C@@H]1CC[C@]2(CO)CC[C@]3(C)[C@H](CC[C@@H]4[C@@]5(C)CC[C@H](NCCc6ccc(O)cc6)C(C)(C)[C@@H]5CC[C@]43C)[C@@H]12 | 32 | 23 | 38 | 6 | 17 | 17 | 21
C=C(CNCCc1ccc(O)cc1)[C@@H]1CC[C@]2(CO)CC[C@]3(C)[C@H](CC[C@@H]4[C@@]5(C)CCC(=O)C(C)(C)[C@@H]5CC[C@]43C)[C@@H]12 | 17 |  | 16 | 6 | 8 | 6 | 4
C=C(CNCCO)[C@@H]1CC[C@]2(CO)CC[C@]3(C)[C@H](CC[C@@H]4[C@@]5(C)CC[C@H](O)C(C)(C)[C@@H]5CC[C@]43C)[C@@H]12 | 35 |  | 15 |  |  |  | 
C=C(CNCCc1ccc(O)cc1)[C@@H]1CC[C@]2(CO)CC[C@]3(C)[C@H](CC[C@@H]4[C@@]5(C)CC[C@H](O)C(C)(C)[C@@H]5CC[C@]43C)[C@@H]12 | 16 |  | 16 |  |  |  | 
C=C(CNCCO)[C@@H]1CC[C@]2(CO)CC[C@]3(C)[C@H](CC[C@@H]4[C@@]5(C)CCC(NCCO)C(C)(C)[C@@H]5CC[C@]43C)[C@@H]12 (stereo not given in full) | 13 |  | 7 | 6 | 16 | 6 | 2
C=C(CNCCO)[C@@H]1CC[C@]2(CO)CC[C@]3(C)[C@H](CC[C@@H]4[C@@]5(C)CCC(NCCc6ccc(O)c(O)c6)C(C)(C)[C@@H]5CC[C@]43C)[C@@H]12 (stereo not given in full) | 5 |  | 5 | 7 | 32 | 4 | 4
C=C(CNCCO)[C@@H]1CC[C@]2(CO)CC[C@]3(C)[C@H](CC[C@@H]4[C@@]5(C)CCC(NCCOC)C(C)(C)[C@@H]5CC[C@]43C)[C@@H]12 (stereo not given in full) | 5 |  | 8 | 4 | 28 | 11 | 2

— ChEMBL document CHEMBL1221374, “Synthesis, proapoptotic screening, and structure-activity relationships of novel aza-lupane triterpenoids” (Bioorg Med Chem Lett, 2010)
